In brackets after ≈: the same amount, converted by molar mass. Square brackets hold non-standard residues; d marks the D form. Peptide text beside a SMILES is read from it. Orn = NCCC[C@H](N)C(=O)O
How the values were obtained:
[1] = tested on: Staphylococcus epidermidis; assay: Antimicrobial activity against Staphylococcus epidermidis after 24 hrs by standard microtiter dilution method; format: functional
Enterococcus faecalis = assay: Antimicrobial activity against Enterococcus faecalis after 24 hrs by standard microtiter dilution method; format: functional
Streptococcus mitis = assay: Antimicrobial activity against Streptococcus mitis after 24 hrs by standard microtiter dilution method; format: functional
Streptococcus pneumoniae = assay: Antimicrobial activity against Streptococcus pneumoniae after 24 hrs by standard microtiter dilution method; format: functional
[2] = Therapeutic index, ratio of hemolytic activity in human RBC to MIC for Corynebacterium jeikeium; settings: human red blood cells (RBC), read-out: TI
Cryptococcus neoformans = assay: Antimicrobial activity against Cryptococcus neoformans after 24 hrs by standard microtiter dilution method; format: functional
Method in brief: (§1)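 Fungal MICs were determined by standard microtitre dilution, taken as the lowest peptide concentration inhibiting growth after 24 h incubation at 37 °C.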

Klebsiella pneumoniae = assay: Antimicrobial activity against Klebsiella pneumoniae after 24 hrs by standard microtiter dilution method; format: functional
[3] = Therapeutic index, ratio of hemolytic activity in human RBC to MIC for Cryptococcus neoformans; settings: human red blood cells (RBC), read-out: TI
[4] = tested on: Stenotrophomonas maltophilia; assay: Antimicrobial activity against Stenotrophomonas maltophilia after 24 hrs by standard microtiter dilution method; format: functional
[5] = Therapeutic index, ratio of hemolytic activity in human RBC to MIC for Streptococcus pneumoniae; settings: human red blood cells (RBC), read-out: TI
[6] = Therapeutic index, ratio of hemolytic activity in human RBC to MIC for Streptococcus mitis; settings: human red blood cells (RBC), read-out: TI
[7] = Toxicity in human RBC assessed as fold reduction in hemolytic activity at 100 ug/ml after 24 hrs relative to control; format: cell-based; settings: erythrocyte
[8] = Therapeutic index, ratio of hemolytic activity in human RBC to MIC for Pseudomonas aeruginosa; settings: human red blood cells (RBC), read-out: TI
[9] = Therapeutic index, ratio of hemolytic activity in human RBC to MIC for Candida albicans; settings: human red blood cells (RBC), read-out: TI
[10] = Therapeutic index, ratio of hemolytic activity in human RBC to MIC for Acinetobacter calcoaceticus; settings: human red blood cells (RBC), read-out: TI
[11] = Therapeutic index, ratio of hemolytic activity in human RBC to MIC for Staphylococcus epidermidis; settings: human red blood cells (RBC), read-out: TI
[12] = Therapeutic index, ratio of hemolytic activity in human RBC to MIC for Enterobacter cloacae; settings: human red blood cells (RBC), read-out: TI
[13] = Therapeutic index, ratio of hemolytic activity in human RBC to MIC for Serratia marcescens; settings: human red blood cells (RBC), read-out: TI
Candida albicans = assay: Antimicrobial activity against Candida albicans after 24 hrs by standard microtiter dilution method; format: functional; method in brief: as §1
[14] = Therapeutic index, ratio of hemolytic activity in human RBC to MIC for Stenotrophomonas maltophilia; settings: human red blood cells (RBC), read-out: TI
Staphylococcus aureus = assay: Antimicrobial activity against Staphylococcus aureus after 24 hrs by standard microtiter dilution method; format: functional
Pseudomonas aeruginosa = assay: Antimicrobial activity against Pseudomonas aeruginosa after 24 hrs by standard microtiter dilution method; format: functional
Streptococcus pyogenes = assay: Antimicrobial activity against Streptococcus pyogenes after 24 hrs by standard microtiter dilution method; format: functional
[15] = tested on: Acinetobacter calcoaceticus; assay: Antimicrobial activity against Acinetobacter calcoaceticus after 24 hrs by standard microtiter dilution method; format: functional
Serratia marcescens = assay: Antimicrobial activity against Serratia marcescens after 24 hrs by standard microtiter dilution method; format: functional
[16] = Therapeutic index, ratio of hemolytic activity in human RBC to MIC for Klebsiella pneumoniae; settings: human red blood cells (RBC), read-out: TI
[17] = Therapeutic index, ratio of hemolytic activity in human RBC to MIC for Escherichia coli; settings: human red blood cells (RBC), read-out: TI
Corynebacterium jeikeium = assay: Antimicrobial activity against Corynebacterium jeikeium after 24 hrs by standard microtiter dilution method; format: functional
[18] = Therapeutic index, ratio of hemolytic activity in human RBC to MIC for Streptococcus pyogenes; settings: human red blood cells (RBC), read-out: TI
Enterobacter cloacae = assay: Antimicrobial activity against Enterobacter cloacae after 24 hrs by standard microtiter dilution method; format: functional
[19] = Therapeutic index, ratio of hemolytic activity in human RBC to MIC for Enterococcus faecalis; settings: human red blood cells (RBC), read-out: TI
[20] = Toxicity in human RBC assessed as hemolytic activity at 100 ug/ml after 24 hrs relative to control; format: cell-based, Erythrocyte; settings: human red blood cells (RBC), read-out: Activity
Method in brief: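 Human erythrocytes in saline were exposed to peptide at 100 µg/mL for 24 h at 37 °C. Result is expressed as percent hemolysis.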

[21] = Therapeutic index, ratio of hemolytic activity in human RBC to MIC for Staphylococcus aureus; settings: human red blood cells (RBC), read-out: TI
Escherichia coli = assay: Antimicrobial activity against Escherichia coli after 24 hrs by standard microtiter dilution method; format: functional

| SMILES | MIC [1] [µg/mL] | MIC (Enterococcus faecalis) [µg/mL] | MIC (Streptococcus mitis) [µg/mL] | MIC (Streptococcus pneumoniae) [µg/mL] | selectivity ratio [2] | MIC (Cryptococcus neoformans) [µg/mL] | MIC (Klebsiella pneumoniae) [µg/mL] | selectivity ratio [3] | MIC [4] [µg/mL] | selectivity ratio [5] | selectivity ratio [6] | Activity [7] | selectivity ratio [8] | selectivity ratio [9] | selectivity ratio [10] | selectivity ratio [11] | selectivity ratio [12] | selectivity ratio [13] | MIC (Candida albicans) [µg/mL] | selectivity ratio [14] | also measured |
| --- | --- | --- | --- | --- | --- | --- | --- | --- | --- | --- | --- | --- | --- | --- | --- | --- | --- | --- | --- | --- | --- |
| CC(C)C[C@@H]1NC(=O)[C@H](CCCCN)NC(=O)[C@H](C(C)C)NC(=O)[C@@H]2CCCN2C(=O)[C@@H](Cc2ccc(O)cc2)NC(=O)[C@H](CC(C)C)NC(=O)[C@H](CCCCN)NC(=O)[C@H](C(C)C)NC(=O)[C@@H]2CCCN2C(=O)[C@@H](Cc2ccc(O)cc2)NC1=O (cyclo(KL[dY]PVKL[dY]PV)) | 2 (≈ 1.66 µM) | 2 (≈ 1.66 µM) | 1 (≈ 0.832 µM) | 1 (≈ 0.832 µM) | 100 | 1 (≈ 0.832 µM) | 32 (≈ 26.6 µM) | 100 | 16 (≈ 13.3 µM) | 100 | 100 | 1 | 1 |  |  |  |  |  |  |  |  |
| CC(C)C[C@@H]1NC(=O)[C@H](CCCCN)NC(=O)[C@H](C(C)C)NC(=O)[C@@H]2CCCN2C(=O)[C@@H](Cc2ccc(O)cc2)NC(=O)[C@H](CC(C)C)NC(=O)[C@H](CCCCN)NC(=O)[C@H](C(C)C)NC(=O)[C@@H]2CCCN2C(=O)[C@@H](Cc2ccc(O)cc2)NC(=O)[C@H](CCCCN)NC1=O (cyclo(VKLK[dY]PVKL[dY]P)) |  |  |  |  |  |  |  |  |  | 255 |  |  |  | 16 | 255 | 128 |  |  |  |  |  |
| CC(C)C[C@@H]1NC(=O)[C@H](CCCCN)NC(=O)[C@H](C(C)C)NC(=O)[C@@H]2CCCN2C(=O)[C@@H](Cc2ccc(O)cc2)NC(=O)[C@H](CC(C)C)NC(=O)[C@H](CCCCN)NC(=O)[C@H](C(C)C)NC(=O)[C@H](CCCCN)NC(=O)[C@H](CC(C)C)NC(=O)[C@H](CCCCN)NC(=O)[C@@H]2CCCN2C(=O)[C@@H](Cc2ccc(O)cc2)NC(=O)[C@H](C(C)C)NC(=O)[C@H](CCCCN)NC1=O (cyclo(VKLKV[dY]PKLKVKL[dY]P)) |  |  |  |  |  |  |  |  |  |  |  |  |  |  |  |  | 2 |  |  |  |  |
| CC(C)C[C@@H]1NC(=O)[C@H](CCCCN)NC(=O)[C@H](C(C)C)NC(=O)[C@@H]2CCCN2C(=O)[C@@H](Cc2ccc(O)cc2)NC(=O)[C@H](CC(C)C)NC(=O)[C@H](CCCCN)NC(=O)[C@H](C(C)C)NC(=O)[C@H](CCCCN)NC(=O)[C@H](CC(C)C)NC(=O)[C@@H]2CCCN2C(=O)[C@@H](Cc2ccc(O)cc2)NC(=O)[C@H](CCCCN)NC1=O (cyclo(VKLK[dY]PLKVKL[dY]P)) |  |  |  |  |  |  |  |  |  |  |  |  |  |  |  |  | 4 | 2 |  |  |  |
| CC(C)C[C@@H]1NC(=O)[C@H](CCCCN)NC(=O)[C@H](C(C)C)NC(=O)[C@@H]2CCCN2C(=O)[C@@H](Cc2ccc(O)cc2)NC(=O)[C@H](CC(C)C)NC(=O)[C@H](CCCCN)NC(=O)[C@H](C(C)C)NC(=O)[C@H](CCCCN)NC(=O)[C@H](CC(C)C)NC(=O)[C@@H]2CCCN2C(=O)[C@@H](Cc2ccc(O)cc2)NC(=O)[C@H](C(C)C)NC(=O)[C@H](CCCCN)NC1=O (cyclo(KLKV[dY]PLKVKL[dY]PV)) |  |  |  |  |  | 2 (≈ 1.2 µM) | 128 (≈ 76.6 µM) |  |  |  |  | 1 | 2 | 2 |  |  |  |  | 64 (≈ 38.3 µM) | 2 | MIC (Staphylococcus aureus): 32 µg/mL (≈ 19.2 µM); MIC (Pseudomonas aeruginosa): 64 µg/mL (≈ 38.3 µM); MIC (Streptococcus pyogenes): 1 µg/mL (≈ 0.599 µM); MIC [15]: 16 µg/mL (≈ 9.58 µM); MIC (Serratia marcescens): 256 µg/mL (≈ 153 µM) |
| CC(C)C[C@@H]1NC(=O)[C@H](CCCN)NC(=O)[C@H](C(C)C)NC(=O)[C@@H]2CCCN2C(=O)[C@@H](Cc2ccccc2)NC(=O)[C@H](CC(C)C)NC(=O)[C@H](CCCN)NC(=O)[C@H](C(C)C)NC(=O)[C@@H]2CCCN2C(=O)[C@@H](Cc2ccccc2)NC1=O [GRAMICIDIN S] (cyclo(L[dF]PV[Orn]L[dF]PV[Orn])) | 2 (≈ 1.75 µM) | 2 (≈ 1.75 µM) | 0.5 (≈ 0.438 µM) | 1 (≈ 0.876 µM) | 25 | 1 (≈ 0.876 µM) | 16 (≈ 14 µM) | 100 | 8 (≈ 7.01 µM) | 100 | 200 | 1 | 3 | 12 | 12 | 50 | 3 | 0.3 | 8 (≈ 7.01 µM) | 12 | selectivity ratio [16]: 6; MIC (Staphylococcus aureus): 2 µg/mL (≈ 1.75 µM); selectivity ratio [17]: 6; MIC (Corynebacterium jeikeium): 4 µg/mL (≈ 3.5 µM); MIC (Pseudomonas aeruginosa): 32 µg/mL (≈ 28 µM); MIC (Streptococcus pyogenes): 0.5 µg/mL (≈ 0.438 µM); selectivity ratio [18]: 200; MIC (Enterobacter cloacae): 32 µg/mL (≈ 28 µM); selectivity ratio [19]: 50; MIC [15]: 8 µg/mL (≈ 7.01 µM); MIC (Serratia marcescens): 256 µg/mL (≈ 224 µM); hemolysis at 24 h, 100 ug/ml [20]: 100%; selectivity ratio [21]: 50; MIC (Escherichia coli): 16 µg/mL (≈ 14 µM) |

Source: ChEMBL document CHEMBL1153373, “Effect of ring size on conformation and biological activity of cyclic cationic antimicrobial peptides” (J Med Chem, 2009)
